Test results as given in the array DNA melting data of Ke et al. (doi:10.1101/2024.01.08.574731).

How the values were obtained:
[1] = melting temperature; fluorescence melt of hairpins on a sequencing array, two-state fit, raised by 9.35 °C to match UV melts; conditions: sodium 0.088 M
In short: (§1)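 In 50 mM Na-HEPES pH 8.0 containing 25 mM NaCl, hairpins from the library on a sequenced MiSeq flow cell were imaged for Cy3 fluorescence at 2.5 °C steps up to 60 °C, with Cy3 and quencher oligos annealed. After normalisation to pre-quench Cy3 and to control constructs, two-state fits with bootstrapping gave melting temperature and folding enthalpy. Four replicates were combined by inverse-variance weighting, and fitted temperatures were shifted up by 9.35 °C to match UV melts.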

[2] = folding enthalpy; higher = less favourable; fluorescence melt of hairpins on a sequencing array, two-state fit; conditions: sodium 0.088 M
In short: as §1

| Sequence | Tm [1] | folding enthalpy [2] |
| --- | --- | --- |
| GATACCGAAAGGTATC ((((((....)))))) | 62.5 °C | -38.6 kcal/mol |
| GGGACGACGAAAGTCCCC (((..(((....)))))) | 49.2 °C | -15.2 kcal/mol |
| GTCCCTCGAAAGAGAGAC (((.(((....))).))) | 46.2 °C | -23.3 kcal/mol |
| GCGTTTGGAAACAAACGC (((((((....))))))) | 67.7 °C | -41.4 kcal/mol |
| GAGGACCCGAAAGGGCTC (((..(((....)))))) | 33.9 °C | -12 kcal/mol |
| GAGGGCGGAAACGCCTTC ((.((((....)))).)) | 50.5 °C | -13.8 kcal/mol |
| GATCGCAAGGGCGATC ((((((....)))))) | 68 °C | -29.3 kcal/mol |
| GCTTGGGGAAACTCGAGC (((.(.(....).).))) | 36.9 °C | -31.3 kcal/mol |
| CGCGTCGGAAACGATGCG (((.(((....))).))) | 62.4 °C | -54.9 kcal/mol |
| GCCGACGAAAGTCTTGGC ((((((....)))..))) | 48.1 °C | -23.2 kcal/mol |
| GCCGAGCGAAAGCCGGGC (((..((....))..))) | 67.2 °C | -13.3 kcal/mol |
| CTTATGAAAATAAG (((((....))))) | 25.1 °C | -11.4 kcal/mol |
| TGTTCGAAAGAACA (((((....))))) | 52.3 °C | -17.1 kcal/mol |
| GATCTTGTTAAAGATC ((((((....)))))) | 53.7 °C | -37.3 kcal/mol |
| GTTCACGGAAACGTGAGC (.(((((....))))).) | 52.1 °C | -22.2 kcal/mol |
| GATCCGTATGCGGATC ((((((....)))))) | 63.2 °C | -40.3 kcal/mol |
| GCGGCTACCCGC ((((....)))) | 55.7 °C | -22.2 kcal/mol |
| GCGCCGCGAAAGCTGGGC ((.(.((....)).).)) | 57 °C | -16.1 kcal/mol |
| GATCGGCCGACCGATC ((((((....)))))) | 57.9 °C | -34.6 kcal/mol |
| GCATAGCGAAAGCAAAGC ((.(.((....)).).)) | 32 °C | -9.49 kcal/mol |
| GCCGAGCGAAAGCTCTGC ((.((((....)))).)) | 58.7 °C | -28.5 kcal/mol |
| GACGGAGCGAAAGCTGTC (((..(((....)))))) | 41.8 °C | -18.9 kcal/mol |
| GATGACGAAAGTCCATC ((((((....))).))) | 41.5 °C | -17.2 kcal/mol |

| Sequence | Tm [1] | folding enthalpy [2] |
| --- | --- | --- |
| GATCGATCCCTCGATC ((((((....)))))) | 52.8 °C | -44.1 kcal/mol |
| GTAGCACGAAAGTGGTAC (((.(((....))).))) | 60.9 °C | -33.7 kcal/mol |
| GAGAAGGGAAACCTTCCC (.(((((....))))).) | 34.6 °C | -15.9 kcal/mol |
| GATCTTCGAAAGATC ((((((...)))))) | 39.9 °C | -21.4 kcal/mol |
| GATCACAGGGGTGATC ((((((....)))))) | 56.2 °C | -33.6 kcal/mol |
| GTGCAACGAAAGTTCCAC (((.(((....))).))) | 38.1 °C | -10.3 kcal/mol |
| GGTGTCGGAAACGATACC (((.(((....))).))) | 54.4 °C | -52 kcal/mol |
| GATCAGAAACTGATC ((((((...)))))) | 47.5 °C | -36.4 kcal/mol |
| GTTGGCGAAAGCCATAAC ((((((....)))..))) | 35.7 °C | -10.2 kcal/mol |
| GCACGTGCGAAAGCATGC (((..(((....)))))) | 40.4 °C | -8.57 kcal/mol |
| GAAGTCGGAAACGATTTC (((.(((....))).))) | 44.2 °C | -30.6 kcal/mol |
| GTAATACCGAAAGGTTAC (((..(((....)))))) | 31.5 °C | -14.6 kcal/mol |
| CGAACCGGAAACGGATCG (((.(((....))).))) | 51.6 °C | -27.6 kcal/mol |
| GATTGGCGAAAGCCCATC (((.(((....))).))) | 38.4 °C | -17 kcal/mol |
| GCAGTAGGAAACTATTGC (((.(((....))).))) | 42.6 °C | -26.9 kcal/mol |
| GCAGGTGCGAAAGCATGC (((..(((....)))))) | 43.9 °C | -13.5 kcal/mol |
| GTGTAAGGAAACTTACGC (.(((((....))))).) | 45.3 °C | -25.7 kcal/mol |
| GACCCGGGAAACTGGGTC (((((.(....).))))) | 59.2 °C | -37.3 kcal/mol |
| GACTTACGAAAGTACGTC (((.(((....))).))) | 44.3 °C | -33.2 kcal/mol |
| GTACGTCGAAAGACTAC (((.(((....)))))) | 41 °C | -21.9 kcal/mol |
| GATCCTAGCGAGGATC ((((((....)))))) | 52.8 °C | -32.9 kcal/mol |
| GCTTCGCGAAAGCCAAGC ((((.((....)).)))) | 50.3 °C | -18.2 kcal/mol |
| GAGGCCGAAAGGCACTC ((((((....))).))) | 54.1 °C | -14.5 kcal/mol |

| Sequence | Tm [1] | folding enthalpy [2] |
| --- | --- | --- |
| GCCCCGCGAAAGCTGAGC ((.(.((....)).).)) | 35 °C | -10.7 kcal/mol |
| GACTCCGAAAGGACGTC ((((((....))).))) | 49.9 °C | -30.8 kcal/mol |
| GCATGGGAAACCATGC ((((((....)))))) | 65.6 °C | -34.4 kcal/mol |
| GCTAGTCGAAAGACCAGC (((.(((....))).))) | 47.3 °C | -26.6 kcal/mol |
| GACTACGAAAGTATAGTC ((((((....)))..))) | 36.8 °C | -23.3 kcal/mol |
| GGGTTCGGAAACGAGCCC (((.(((....))).))) | 58.1 °C | -57.9 kcal/mol |
| GCCATGCGAAAGCAGCGC ((..(((....)))..)) | 47 °C | -17.2 kcal/mol |
| GTTAAGCGAAAGCTGAAC (((.(((....))).))) | 48.2 °C | -23.2 kcal/mol |
| GAGTATGGAAACGTACTC (((((.(....).))))) | 43.5 °C | -33.1 kcal/mol |
| GGGACCGGAAACAGTCCC (((((.(....).))))) | 49.4 °C | -34.5 kcal/mol |
| GAACGCGGAAACACGTCC (.(((.(....).))).) | 28.2 °C | -20.1 kcal/mol |
| GCGGCTGGAAACAGCCAC (.(((((....))))).) | 51.8 °C | -11.8 kcal/mol |
| GAAGGGCCGAAAGGCTTC (((..(((....)))))) | 23 °C | -7.08 kcal/mol |
| ACCGTGAAAACGGT (((((....))))) | 55.4 °C | -17 kcal/mol |
| GAGAGCGAAAGCTACTC ((((((....))).))) | 43.7 °C | -14.5 kcal/mol |
| GATCCCTGAGGGATC ((((((...)))))) | 59.6 °C | -34.7 kcal/mol |
| GTACGACGAAAGTCATAC (((.(((....))).))) | 39.4 °C | -19 kcal/mol |
| GCAATGCGAAAGCTTAGC ((.(.((....)).).)) | 36.4 °C | -15.9 kcal/mol |
| AGCTCGAAAGAGCT (((((....))))) | 68.6 °C | -20.8 kcal/mol |
| GGCAGTCGAAAGACGCC (((.(((....)))))) | 65 °C | -26.6 kcal/mol |
| GATCGGGTGCCCGATC ((((((....)))))) | 60.1 °C | -36.7 kcal/mol |
| GGGAAAGCGAAAGCTCCC (((..(((....)))))) | 51.8 °C | -20.9 kcal/mol |
| GGCTGCGAAAGCATAGCC ((((((....)))..))) | 57.1 °C | -35.5 kcal/mol |

| Sequence | Tm [1] | folding enthalpy [2] |
| --- | --- | --- |
| GTTTTCCGAAAGGATAAC (((.(((....))).))) | 44.9 °C | -28.4 kcal/mol |
| GCGTGGCGAAAGCATCGC (((..((....))..))) | 62.1 °C | -31.9 kcal/mol |
| GATCTGCCGCAGATC ((((((...)))))) | 48.1 °C | -41.5 kcal/mol |
| GAAGTCGAAAGACTTC ((((((....)))))) | 65.7 °C | -34.2 kcal/mol |
| GATCCGTCAGCGGATC ((((((....)))))) | 57.4 °C | -42.6 kcal/mol |
| GAAGTCGGAAACGGTTTC (((..((....))..))) | 28.4 °C | -8.25 kcal/mol |
| GGGAACGAAAGTTCTCCC ((((((....)))..))) | 45 °C | -14.7 kcal/mol |
| GTAAGGGGAAACCCCTAC (((.(((....))).))) | 39 °C | -16.9 kcal/mol |
| GTGACTGCGAAAGCACAC (((..(((....)))))) | 38.8 °C | -8.82 kcal/mol |
| GATCAACCGTTTGATC ((((((....)))))) | 42.8 °C | -35.2 kcal/mol |
| GCTCCCGGAAACAGGAGC (((((.(....).))))) | 49.5 °C | -34.3 kcal/mol |
| GAACCACGAAAGTGTTTC (((.(((....))).))) | 37.2 °C | -27.6 kcal/mol |
| GTCTAACGAAAGTTTGAC (((.(((....))).))) | 47.6 °C | -36.7 kcal/mol |
| GGTTAGGGAAACCTAGTC (..((((....))))..) | 28.7 °C | -11.7 kcal/mol |
| GCGACCCATCGC ((((....)))) | 52.2 °C | -19.5 kcal/mol |
| GCCTCGACGAAAGTCGGC (((..(((....)))))) | 52.1 °C | -6.95 kcal/mol |
| GCCATGCGAAAGCAGTGC ((..(((....)))..)) | 39.7 °C | -15.2 kcal/mol |
| GGACGGGGAAACTCGTCC (((((.(....).))))) | 58 °C | -41 kcal/mol |
| GCCTCGCGAAAGCGGAGC ((..(((....)))..)) | 50.9 °C | -13.7 kcal/mol |
| GATCGGACCTCCGATC ((((((....)))))) | 56.6 °C | -40.7 kcal/mol |
| GGATTCGAAAGAACTCC ((((((....))).))) | 36 °C | -22 kcal/mol |
| GATGCCGAAAGGCGTATC ((((((....)))..))) | 36.4 °C | -11.5 kcal/mol |
| GTACACGAAAGTGTTAC ((((((....))).))) | 42.5 °C | -12.9 kcal/mol |
